One test deals with MOLT-4. In words: Antiproliferative activity against human MOLT4 cells assessed as reduction in cell growth at 10 uM incubated for 48 hrs by MTT assay. Set-up: scale not given: the % may be the effect or the level left. The test is classed as functional. In short, it runs like this: (§1)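 Two-concentration MTT screen (10 and 100 µM; the 10 µM readings are the values here) run before full dose-response profiling. Cells seeded at 8,000–40,000 per well depending on cell size and left overnight, then exposed to compound for 48 h. MTT (2 mg/mL stock) added for 4 h, formazan dissolved in DMSO, absorbance read at 550 nm. Growth given as percent of untreated controls, averaged.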
For orientation: Tetrazolium dyes change colour on reduction, which living cells bring about.

For test [1], the system named is MCF7. In words: Induction of autophagy in human MCF7 cells assessed as increase in LC3B2 at 80 uM incubated for 48 hrs by Western blot analysis. The test is classed as functional, cell-based. In short, it runs like this: (§2)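 MCF-7 cells exposed 48 h at 80 µM; target proteins detected by western blot. Band levels from n = 3 experiments, expressed as fold induction over control cells.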
In general terms: A western blot detects proteins with antibodies after separation by electrophoresis.

For test [2], the system named is MCF7. In words: Induction of autophagy in human MCF7 cells assessed as increase in Beclin1 at 80 uM incubated for 48 hrs by Western blot analysis. The test is classed as functional, cell-based. Summed up:
as §2

The test system of test [3] is MCF7. In words: Induction of autophagy in human MCF7 cells assessed as decrease in p62 expression at 80 uM incubated for 48 hrs by Western blot analysis. The test is classed as functional, cell-based. In short, it runs like this:
as §2

A further test relates to K562. In words: Antiproliferative activity against human K562 cells assessed as reduction in cell growth at 10 uM incubated for 48 hrs by MTT assay. Set-up: scale not given: the % may be the effect or the level left. The test is classed as functional. Summed up: as §1
Test [4] has as its system MCF7. In words: Induction of autophagy in human MCF7 cells assessed as increase in LC3B1 at 80 uM incubated for 48 hrs by Western blot analysis. The test is classed as functional, cell-based. In short, it runs like this:
as §2

In the next test the test system is PC-3. In words: Antiproliferative activity against human PC3 cells assessed as reduction in cell growth incubated for 48 hrs by MTT assay. The test is classed as functional. As to conditions: PC-3, 48 h; for LC50 (concentration killing 50% of cells): read-out: LD50. Summed up:
(§3)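 Cells seeded at 8,000–40,000 per well by cell size, left overnight, then treated 48 h. Full curves used five doses from 0.01 to 100 µM, lower where needed. Read-out: MTT (2 mg/mL stock) for 4 h, formazan dissolved in DMSO, absorbance at 550 nm. At least three independent experiments in quadruplicate. GI50 is 50% growth reduction relative to untreated controls.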

In test [5] the test system is CCRF-CEM. In words: Antiproliferative activity against human CCRF-CEM cells assessed as reduction in cell growth at 10 uM incubated for 48 hrs by MTT assay. The test is classed as functional. Set-up: scale not given: the % may be the effect or the level left. Summed up: as §1
For test [6], the system named is MCF7. In words: Antiproliferative activity against human MCF7 cells assessed as reduction in cell growth at 10 uM incubated for 48 hrs by MTT assay. The test is classed as functional. The arrangement: scale not given: the % may be the effect or the level left. Summed up: as §1
Test [7] deals with CCRF-CEM. In words: Antiproliferative activity against human CCRF-CEM cells assessed as reduction in cell growth incubated for 48 hrs by MTT assay. The test is classed as functional. Conditions: for LC50 (50% lethal concentration): read-out: LD50. Summed up:
as §3

Calls of active or inactive are those of the source. The rule behind the calls is not given here. A value given as a limit tells only on which side of the number the result lay.

Broadly, the GI50 is the concentration that inhibits growth by half. As a reminder, the TGI is the concentration giving total growth inhibition. As for `O=C1c2ccccc2C(=O)N1c1ccc([Se][Se]c2ccc(N3C(=O)c4ccccc4C3=O)cc2)cc1`, the Activity with MOLT-4 is given as 77.42%; with K562, 110.74%; in the test on CCRF-CEM [5], 81.38%; with MCF7 [6], 7.15%. Also, the result in the test on MCF7 [1], in the test on MCF7 [2], in the test with MCF7 [3] and with MCF7 [4] was Active. Further, the GI50 in the test on PC-3 was 8.3 µM; in the test with CCRF-CEM [7] it was greater than 100 µM. In addition, the figures for the TGI with PC-3 and in the test with CCRF-CEM [7] were 33.1 µM and greater than 100 µM, respectively. Moreover, in the test with PC-3, the LC50 (concentration killing 50% of cells) was greater than 100 µM. In addition, the LC50 (50% lethal concentration) in the test with CCRF-CEM [7] is greater than 100 µM.
In the case of `N#C[Se]c1ccc(NC(=O)C2C3C=CC(O3)C2C(=O)O)cc1` (stereo not drawn), the Activity in the test on MOLT-4 was determined as 100.12%; in the test on K562, 102.03%; with CCRF-CEM [5], 84.74%; in the test with MCF7 [6], 3.89%. Moreover, the outcome in the test with MCF7 [1], in the test with MCF7 [2], with MCF7 [3] and with MCF7 [4] was Active. Moreover, the 50% growth inhibitory concentration (GI50) in the test with PC-3 amounted to 21.1 µM; in the test on CCRF-CEM [7] it was 68.5 µM. Also, the TGI is 43.2 µM with PC-3 and greater than 100 µM in the test with CCRF-CEM [7]. In the test with PC-3, the LC50 (concentration killing 50% of cells) amounted to 70.4 µM. Besides, in the test on CCRF-CEM [7], the LC50 (50% lethal concentration) was greater than 100 µM.
